In ChEMBL document CHEMBL1165845, “Synthesis and biological evaluation of analogues of a novel inhibitor of beta-amyloid secretion” (J Med Chem, 2010):

How the values were obtained:
Assay type in all cases: cell-based
Parameters in all cases: scale not given: the % may be the effect or the level left
[1] = test system: H4; test: Induction of alpha-secretase-mediated reduction in amyloid beta secretion in human H4 cells expressing wild type betaAPP695 at 10 uM after 24 hrs […] relative to control
Summary of the method: (§1)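 Serum-starved H4βAPP695wt cells are treated for 24 h with drug in DMSO (0.02% DMSO vehicle control). Total Aβ in conditioned medium is measured by sandwich ELISA with 6E10 capture and 4G8 detection, normalized to lysate protein by BCA. Cytotoxicity is read as total cell protein. Quadruplicate wells in 1-4 independent experiments give the % decrease versus vehicle.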

[2] = test system: H4; test: Induction of alpha-secretase-mediated reduction in amyloid beta secretion in human H4 cells expressing wild type betaAPP695 at 30 uM after 24 hrs […] relative to control; summary of the method: as §1
[3] = test system: H4; test: Cytotoxicity against human H4 cells expressing wild type betaAPP695 assessed as decrease in cell protein at 30 uM after 24 hrs; settings: h4, 24 h; summary of the method: as §1
[4] = test system: H4; test: Cytotoxicity against human H4 cells expressing wild type betaAPP695 assessed as decrease in cell protein at 10 uM after 24 hrs; settings: h4, 24 h; summary of the method: as §1

Row | SMILES | Activity [1] | Activity [2] | Activity [3] | Activity [4]
1 | O=C(NCCSCc1cccc(Cl)c1)c1ccc(F)cc1 | 6.4% | – | – | –
2 | O=C(NCCSCc1cccc(Cl)c1)c1ccccc1 | 0.3% | 10.7% | -4.5% | 2.4%
3 | O=C(NCCSCc1cccc(Cl)c1)c1ccccc1Cl | 4.7% | – | – | –
4 | O=C(NCCSCc1cccc(C(F)(F)F)c1)c1c(Cl)cccc1Cl | 73.9% | 93.4% | 47.8% | 19%
5 | COc1cccc(CSCCNC(=O)c2c(OC)cccc2OC)c1 | 6.2% | -0.6% | 3.9% | 0.5%
6 | COc1cccc(C[S+]([O-])CCNC(=O)c2c(Cl)cccc2Cl)c1 (stereo not drawn) | -13.6% | -15.8% | 9.2% | 1.6%
7 | CN(C)CCCNC(=O)c1c(Cl)cccc1Cl | 15.8% | – | – | –
8 | NC(=O)c1c(Cl)cccc1CSCCNC(=O)c1c(Cl)cccc1Cl | 44.7% | 49.7% | -5.6% | 2.5%
9 | O=C(NCCSCc1ccc(F)cc1)c1c(F)cccc1Cl | 27.3% | – | – | –
10 | O=C(NCCSCc1ccc(Cl)cc1Cl)c1ccc(Cl)cc1Cl | 39.8% | – | – | –
11 | CCN(CC)CCCNC(=O)c1c(Cl)cccc1Cl | 5.1% | – | – | –
12 | COc1cccc(OC)c1C(=O)NCCSCc1cccc(Cl)c1 | -13.1% | 11.2% | -0.6% | 7.1%
13 | O=C(NCCSCc1cccc(NC(=O)C2CC2)c1)c1c(Cl)cccc1Cl | -21.4% | -2% | 3.2% | 3%
14 | Nc1cccc(CSCCNC(=O)c2c(Cl)cccc2Cl)c1 | 0.1% | 17% | 13.1% | 15.3%
15 | COc1ccc(CSCCNC(=O)c2c(Cl)cccc2Cl)cc1 | 1.6% | 1.1% | 12.7% | 6.7%
16 | O=C(NCCSCc1cccc(Br)c1)c1c(Br)cccc1Br | 78.6% | 87.3% | 23.9% | 9.8%
17 | O=C(NCCSCc1cccc(Cl)c1)c1c(F)cccc1F | 4.9% | 21.6% | 8.1% | 5.1%
18 | O=C(NCCSCc1ccc(Cl)c(Cl)c1)c1ccccc1Cl | 0.7% | – | – | –
19 | O=C(NCCSCc1cccc(O)c1O)c1c(Cl)cccc1Cl | -4.3% | 33.1% | 14% | -4.8%
20 | COCCCNC(=O)c1c(Cl)cccc1Cl | 6.9% | – | – | –
21 | Cc1cccc(C)c1C(=O)NCCSCc1cccc(Cl)c1 | 29.5% | 51.6% | -9.4% | 0.9%
22 | O=C(CSCc1c(F)cccc1Cl)NCc1ccccc1Cl | 47.8% | – | – | –
23 | O=Cc1cccc(CSCCNC(=O)c2c(Cl)cccc2Cl)c1 | 19.9% | 36.4% | -2.1% | 1.5%

Row | SMILES | Activity [1] | Activity [2] | Activity [3] | Activity [4]
24 | O=C(NCCSCc1cccc(Cl)c1)c1c([N+](=O)[O-])cccc1[N+](=O)[O-] | 28.8% | 52.9% | 17.8% | 0.1%
25 | Oc1c(Cl)cc(Cl)cc1/C=N/CCSCc1ccccc1Cl | 5.3% | – | – | –
26 | O=C(NCCCCNC(=O)c1c(Cl)cccc1Cl)c1c(Cl)cccc1Cl | 4% | – | – | –
27 | O=C(NCCSCc1cccc(O)c1)c1c(O)cccc1O | -22.5% | -25.2% | 14.3% | 10.5%
28 | O=C(NCCCCNC(=O)c1ccccc1Br)c1ccccc1Br | 7.9% | – | – | –
29 | O=C(NCCSCc1cc(O)cc(O)c1)c1c(Cl)cccc1Cl | 3.1% | 17.2% | -0.7% | -0.4%
30 | COc1cccc(CSCCNC(=O)c2c(Cl)cccc2OC)c1 | -2.9% | -4.7% | 9.3% | 1.9%
31 | COc1cccc(CS(=O)(=O)CCNC(=O)c2c(Cl)cccc2Cl)c1 | 5.3% | 4.9% | 8.9% | 1.2%
32 | O=C(NCCOCc1cccc(Cl)c1)c1c(Cl)cccc1Cl | 10.5% | -5.1% | 4.2% | -9.9%
33 | CN(C)CCNC(=O)c1c(Cl)cccc1Cl | 6.6% | – | – | –
34 | O=C(NCCSCc1ccc(Cl)cc1)c1c(Cl)cccc1Cl | 21.8% | 36.5% | 3% | -6.4%
35 | O=C(NCCS(=O)(=O)Cc1cccc(Cl)c1)c1c(Cl)cccc1Cl | 8.9% | 9.3% | -3.8% | -2.2%
36 | O=C(NCCOCc1ccccc1)c1ccccc1Cl | 10.3% | – | – | –
37 | N=C(NO)c1cccc(CSCCNC(=O)c2c(Cl)cccc2Cl)c1 | – | – | 5.9% | 9.2%
38 | O=C(NCC[S+]([O-])Cc1cccc(O)c1)c1c(Cl)cccc1Cl (stereo not drawn) | -23.7% | 15.9% | 4.4% | 2.8%
39 | NC(=O)c1cccc(CSCCNC(=O)c2c(Cl)cccc2Cl)c1 | 6.2% | 32.3% | -8.6% | -2.8%
40 | O=C(NCc1ccccc1)c1c(F)cccc1Cl | 3.8% | – | – | –
41 | N#Cc1cccc(CSCCNC(=O)c2c(Cl)cccc2Cl)c1 | 20% | 38.7% | 4.3% | -4.8%
42 | N#Cc1c(Cl)cccc1CSCCNC(=O)c1c(Cl)cccc1Cl | 48.7% | 52.3% | 1.3% | 3.5%
43 | O=C(NCCSCc1cccc(Br)c1)c1c(Cl)cccc1Cl | 75% | 90.1% | 38.6% | 12.3%
44 | O=C(NCCSCc1ccccc1Cl)c1ccccc1Cl | 4% | – | – | –
45 | Clc1cccc(CSCCNCc2c(Cl)cccc2Cl)c1 | 45.2% | 45.6% | 6.6% | -3.6%
46 | CC(C)(CNC(=O)c1c(Cl)cccc1Cl)SCc1ccc(F)cc1 | 37% | – | – | –

Row | SMILES | Activity [1] | Activity [2] | Activity [3] | Activity [4]
47 | CCOC(=O)c1cccc(CSCCNC(=O)c2c(Cl)cccc2Cl)c1 | 3% | 10.1% | 5.4% | 5.8%
48 | O=C(NCCS(=O)(=O)Cc1cccc(O)c1)c1c(Cl)cccc1Cl | -10.1% | 9.6% | 4.4% | 7.7%
49 | COc1cccc(CSCCNC(=O)c2c([N+](=O)[O-])cccc2[N+](=O)[O-])c1 | -14.1% | -2.8% | -3.8% | 3.7%
50 | O=C(NCCSCc1ccc(Cl)c(Cl)c1)c1ccc(Cl)cc1Cl | 4.3% | – | – | –
51 | O=C(NCCSCc1cccc(OCCOCCO)c1)c1c(Cl)cccc1Cl | 17.4% | 24.3% | 6.1% | -7.3%
52 | O=C(NCCNC(=O)c1ccccc1F)c1ccccc1F | 0.2% | – | – | –
53 | O=C(O)c1cccc(CSCCNC(=O)c2c(Cl)cccc2Cl)c1 | -11.4% | -3.8% | 3.2% | 7.1%
54 | O=C(NC1CC1)c1cccc(CSCCNC(=O)c2c(Cl)cccc2Cl)c1 | 1.9% | 11% | -1% | 0%
55 | O=C(NCCSc1ccccc1)c1ccccc1Cl | -4.4% | – | – | –
56 | O=C(NCCSCc1cccc(F)c1)c1c(F)cccc1F | -16.8% | -15.5% | 1.8% | 0.1%
57 | O=C(NCCSCc1cccc(Cl)c1)c1c(Br)cccc1Br | 74.2% | 83.4% | 20.8% | 6.7%
58 | O=C(NCC[S+]([O-])Cc1cccc(Cl)c1)c1c(Cl)cccc1Cl (stereo not drawn) | 4% | -16.5% | 7.3% | -4.9%
59 | O=C(NCCSCc1cccc(Cl)c1)c1c(C(F)(F)F)cccc1C(F)(F)F | 6.2% | 13.5% | -0.4% | -4.2%
60 | O=C(Cc1c(Cl)cccc1Cl)NCCSCc1cccc(Cl)c1 | 6.7% | 13.5% | -0.7% | -1.3%
61 | O=C(NCCSCc1cccc([N+](=O)[O-])c1)c1c(Cl)cccc1Cl | 58.5% | 72.5% | 24.6% | 7.5%
62 | N/C(=N\O)c1cccc(CSCCNC(=O)c2c(Cl)cccc2Cl)c1 | -1.5% | 1.6% | – | –
63 | O=C(NCCSCc1cccc(F)c1)c1c(Cl)cccc1Cl | 10.2% | 36.1% | 3.7% | 2.6%
64 | COc1cc(CSCCNC(=O)c2c(Cl)cccc2Cl)cc(OC)c1 | 47.9% | 80.4% | -8.7% | 2%
65 | O=C(NCCSCc1ccccc1)c1ccccc1 | -5.7% | 5.5% | -4.1% | 0.7%
66 | O=C(NCCS(=O)(=O)Cc1ccc(F)cc1)c1c(F)cccc1Cl | 39.2% | – | – | –
67 | O=C(NCCSCc1ccc(Cl)cc1)c1ccccc1Cl | -12% | – | – | –
68 | O=C(NCCNC(=O)c1c(Cl)cccc1Cl)c1c(Cl)cccc1Cl | 7.6% | – | – | –
69 | O=C(NCCSCc1ccc(O)cc1)c1c(Cl)cccc1Cl | 13.1% | 56.7% | 4.4% | 8.7%
